Laboratory results as given in ChEMBL document CHEMBL2390932, “(+)-Usnic acid enamines with remarkable cicatrizing properties” (Bioorg Med Chem, 2013).
Converted amounts (≈) assume the structure as drawn. The source made the active and inactive calls. No cut-off for these calls is given here.

Legend:
[1] = test system: Hathewaya histolytica; assay: Inhibition of Clostridium histolyticum collagenase using N-[3-(2-Furyl)acryloyl]-Leu-Gly-Pro-Ala as substrate at 100 ug/ml after 15 mins by spectrophotometric analysis relative to control
Procedure, shortened: (§1)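 Samples dissolved in DMSO and diluted in 50 mM Tricine buffer (0.4 M NaCl, 0.01 M CaCl2, pH 7.5). Clostridium histolyticum collagenase and sample preincubated 5 min at 25 °C, then incubated 15 min. FALGPA substrate, prepared at 2 mM in the same buffer, was then added. Inhibition given as % with S.E.M.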

[2] = molecular target: T1, Neutrophil elastase (Homo sapiens) (UniProt P08246); assay: Inhibition of human neutrophil elastase assessed as N-methoxysuccinyl-Ala-Ala-Pro-Val p-nitroanilide conversion to p-nitroaniline at 100 ug/ml after 1 hr by spectrophotometric analysis relative to control
T1 sequence (whole entry): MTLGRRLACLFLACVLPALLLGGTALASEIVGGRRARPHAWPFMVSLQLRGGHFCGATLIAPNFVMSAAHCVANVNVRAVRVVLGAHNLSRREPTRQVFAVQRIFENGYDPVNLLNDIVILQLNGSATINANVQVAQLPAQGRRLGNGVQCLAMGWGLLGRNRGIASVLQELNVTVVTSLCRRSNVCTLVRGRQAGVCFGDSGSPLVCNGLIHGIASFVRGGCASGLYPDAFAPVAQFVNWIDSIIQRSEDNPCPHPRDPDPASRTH
Procedure, shortened: (§2)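 Sample and human neutrophil elastase (17 mU/ml) mixed in 0.1 M Tris–HCl, pH 7.5, and held 5 min at 25 °C. MeOSuc-Ala-Ala-Pro-Val p-nitroanilide was added and the mixture incubated 1 h at 37 °C. Reaction stopped with soybean trypsin inhibitor (1 mg/ml); p-nitroaniline absorbance read immediately. Inhibition given as % with S.E.M.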

[3] = test system: Mus musculus; assay: Wound healing activity in Swiss albino mouse circular excision wound model assessed as hydroxyproline content in skin applied topically qd after 7 days by spectrophotometric analysis; type: functional
Procedure, shortened: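 Skin from ointment-treated mouse wounds (7 days) dried at 60–70 °C to constant weight, then hydrolyzed in 6 N HCl for 3 h at 130 °C. Hydrolysate neutralized to pH 7, oxidized with chloramine T and reacted with Ehrlich reagent at 60 °C. Read at 557 nm and reported as mg/g with S.E.M.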

[4] = organism: Bos taurus; assay: Inhibition of bovine hyaluronidase assessed as sodium hyaluronate conversion to N-acetylglucosamine at 50 ug/ml by spectrophotometric analysis relative to control
[5] = organism: Bos taurus; assay: Inhibition of bovine hyaluronidase assessed as sodium hyaluronate conversion to N-acetylglucosamine at 100 ug/ml by spectrophotometric analysis relative to control
[6] = test system: Hathewaya histolytica; assay: Inhibition of Clostridium histolyticum collagenase using N-[3-(2-Furyl)acryloyl]-Leu-Gly-Pro-Ala as substrate at 50 ug/ml after 15 mins by spectrophotometric analysis relative to control; procedure, shortened: as §1
[7] = molecular target: T1, Neutrophil elastase (Homo sapiens); assay: Inhibition of human neutrophil elastase assessed as N-methoxysuccinyl-Ala-Ala-Pro-Val p-nitroanilide conversion to p-nitroaniline at 50 ug/ml after 1 hr by spectrophotometric analysis relative to control; procedure, shortened: as §2
[8] = test system: Mus musculus; assay: Wound healing activity in Swiss albino mouse circular excision wound model assessed as wound contraction applied topically qd after 10 days (reference value: 6.29%); type: functional
[9] = test system: Mus musculus; assay: Wound healing activity in Swiss albino mouse circular excision wound model assessed as wound contraction applied topically qd after 8 days (reference value: 2.18%); type: functional
[10] = test system: Mus musculus; assay: Wound healing activity in Swiss albino mouse circular excision wound model assessed as wound contraction applied topically qd after 6 days (reference value: 3.41%); type: functional
[11] = test system: Mus musculus; assay: Wound healing activity in Swiss albino mouse circular excision wound model assessed as wound contraction applied topically qd after 4 days relative to control; type: functional; set-up: concentration or dose not given beside the values
[12] = test system: Mus musculus; assay: Wound healing activity in Swiss albino mouse circular excision wound model assessed as wound contraction applied topically qd after 2 days relative to control; type: functional; set-up: concentration or dose not given beside the values
[13] = test system: Mus musculus; assay: Wound healing activity in Swiss albino mouse circular excision wound model assessed as wound contraction applied topically qd measured on the same day relative to control; type: functional; set-up: concentration or dose not given beside the values
[14] = test system: Rattus norvegicus; assay: Wound healing activity in Sprague-Dawley rat linear incision wound model assessed as tensile strength of wound applied topically qd for 9 days measured on day 10 by tensiometer (reference value: 10.6%); type: functional
[15] = test system: HaCaT; assay: Cytotoxicity against human HaCaT cells after 24 hrs by neutral red dye uptake assay; type: cell-based; conditions: for IC50: Homo sapiens, HaCaT; for IC05: human, hacat
Procedure, shortened: (§3)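 Cells kept in DMEM with 10% FBS at 37 °C, 5% CO2. Seeded at 20,000 cells/well, grown 24 h, then exposed 24 h to a concentration series. Neutral red (0.05%) added for 3 h at 37 °C, dye extracted with 1% acetic acid in 50% ethanol, absorbance read at 540 nm. IC50, IC05 and 95% confidence intervals derived from a downhill logistic curve fit.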

[16] = test system: A-431; assay: Cytotoxicity against human A431 cells after 24 hrs by neutral red dye uptake assay; type: functional, cell-based; conditions: A-431, 24 h; procedure, shortened: as §3
[17] = test system: HaCaT; assay: Wound healing activity in human HaCaT cells assessed as wound closure rate at 5 uM after 24 hrs by inverted microscopic analysis; type: functional, cell-based
Procedure, shortened: (§4)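 Confluent HaCaT monolayers scratched with a pipette tip, washed, re-fed with medium and exposed to compound for 24 h; 20% (v/v) platelet lysate served as positive control. Cells fixed in 3.7% formaldehyde and stained with 0.1% toluidine blue. Wound width measured by inverted microscope with camera at 0 and 24 h; closure taken as the width difference. Results expressed relative to control mean (100%), two independent experiments, n = 20 each.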

[18] = test system: HaCaT; assay: Wound healing activity in human HaCaT cells assessed as wound closure rate at 2.5 ug/mL after 24 hrs by inverted microscopic analysis; type: functional, cell-based; procedure, shortened: as §4
[19] = test system: HaCaT; assay: Wound healing activity in human HaCaT cells assessed as wound closure rate at 2.2 ug/mL after 24 hrs by inverted microscopic analysis; type: functional, cell-based; procedure, shortened: as §4
[20] = test system: HaCaT; assay: Wound healing activity in human HaCaT cells assessed as wound closure rate at 2 ug/mL after 24 hrs by inverted microscopic analysis; type: functional, cell-based; procedure, shortened: as §4
[21] = test system: HaCaT; assay: Wound healing activity in human HaCaT cells assessed as wound closure rate at 2.1 ug/mL after 24 hrs by inverted microscopic analysis; type: functional, cell-based; procedure, shortened: as §4
[22] = test system: HaCaT; assay: Wound healing activity in human HaCaT cells assessed as wound closure rate at 1.7 ug/mL after 24 hrs by inverted microscopic analysis; type: functional, cell-based; procedure, shortened: as §4

SMILES: O=C(O[C@@H]1Cc2c(O)cc(O)cc2O[C@@H]1c1cc(O)c(O)c(O)c1)c1cc(O)c(O)c(O)c1
- inhibition [1]: 41.2%
- inhibition [2]: 88.2%

SMILES: CC(=O)c1c(O)c(C)c(O)c2c1OC1=CC(=O)/C(=C(/C)NCCSSCCN/C(C)=C3\C(=O)C=C4Oc5c(C(C)=O)c(O)c(C)c(O)c5[C@@]4(C)C3=O)C(=O)[C@@]12C
- Activity [3]: 20.4 mg/g
- inhibition [4]: 10%
- inhibition [5]: 18.3%
- inhibition [6]: 20.8%
- inhibition [1]: 29.3%
- inhibition [7]: 21.3%
- inhibition [2]: 30.1%
- Activity [8]: 2.96%
- Activity [9]: 6.48%
- Activity [10]: 12.48%
- Activity [11]: 15.92%
- Activity [12]: 17.95%
- Activity [13]: 19.25%
- Activity [14]: 15.91%

SMILES: CC(=O)c1c(O)c(C)c(O)c2c1OC1=CC(=O)/C(=C(/C)N[C@@H](CCCNC(=N)N)C(=O)O)C(=O)[C@@]12C
- IC50 [15]: 163 µg/mL (≈ 326 µM)
- IC05 [15]: 16 µg/mL

SMILES: CC(=O)c1c(O)c(C)c(O)c2c1OC1=CC(=O)/C(=C(/C)NCCc3c[nH]c4ccccc34)C(=O)[C@@]12C
- IC50 [16]: 29 µg/mL (≈ 59.6 µM)
- IC50 [15]: 5.3 µg/mL (≈ 10.9 µM)
- IC05 [15]: 2.5 µg/mL

SMILES: CC(=O)c1c(O)c(C)c(O)c2c1OC1=CC(=O)/C(=C(/C)NCCCC(=O)O)C(=O)[C@@]12C
- Activity [3]: 43 mg/g
- inhibition [4]: 25.8%
- inhibition [5]: 39.4%
- inhibition [6]: 21.4%
- inhibition [1]: 49.2%
- inhibition [7]: 25.1%
- inhibition [2]: 30.3%
- Activity [17]: Active
- Activity [18]: Active
- Activity [19]: Active
- Activity [20]: Active
- Activity [21]: Active
- Activity [8]: 0.66%
- Activity [9]: 3.84%
- Activity [10]: 9.01%
- Activity [11]: 12.81%
- Activity [12]: 16.03%
- Activity [13]: 19.7%
- Activity [14]: 47.6%
- Activity [22]: Active
- IC50 [15]: 150 µg/mL (≈ 349 µM)
- IC05 [15]: 67 µg/mL

SMILES: CC(=O)c1c(O)c(C)c(O)c2c1OC1=CC(=O)/C(=C(/C)NCCS)C(=O)[C@@]12C
- Activity [3]: 39.8 mg/g
- inhibition [4]: 10.2%
- inhibition [5]: 15.6%
- inhibition [6]: 19.5%
- inhibition [1]: 27.3%
- inhibition [7]: 15.3%
- inhibition [2]: 20.4%
- Activity [17]: Active
- Activity [18]: Active
- Activity [19]: Active
- Activity [20]: Active
- Activity [21]: Active
- Activity [8]: 1.39%
- Activity [9]: 4.42%
- Activity [10]: 10.25%
- Activity [11]: 13.74%
- Activity [12]: 16.41%
- Activity [13]: 19.46%
- Activity [14]: 35.2%
- Activity [22]: Active
- IC50 [15]: 155 µg/mL (≈ 384 µM)
- IC05 [15]: 43 µg/mL

SMILES: CC(=O)c1c(O)c(C)c(O)c2c1OC1=CC(=O)/C(=C(/C)NCC(=O)O)C(=O)[C@@]12C
- IC50 [16]: 4.1 µg/mL (≈ 10.2 µM)
- IC50 [15]: 5.8 µg/mL (≈ 14.5 µM)
- IC05 [15]: 0.2 µg/mL

SMILES: CC(=O)c1c(O)c(C)c(O)c2c1OC1=CC(=O)/C(=C(/C)NCCS(=O)(=O)O)C(=O)[C@@]12C
- Activity [3]: 30.8 mg/g
- Activity [17]: Active
- Activity [18]: Active
- Activity [19]: Active
- Activity [20]: Active
- Activity [21]: Active
- Activity [8]: 2.29%
- Activity [9]: 5.04%
- Activity [10]: 11.42%
- Activity [11]: 14.52%
- Activity [12]: 17.74%
- Activity [13]: 19.33%
- Activity [14]: 29.3%
- Activity [22]: Active
- IC50 [15]: 47 µg/mL (≈ 104 µM)

SMILES: O=C(OC[C@H]1O[C@@H](OC(=O)c2cc(O)c(O)c(OC(=O)c3cc(O)c(O)c(O)c3)c2)[C@H](OC(=O)c2cc(O)c(O)c(OC(=O)c3cc(O)c(O)c(O)c3)c2)[C@@H](OC(=O)c2cc(O)c(O)c(OC(=O)c3cc(O)c(O)c(O)c3)c2)[C@@H]1OC(=O)c1cc(O)c(O)c(OC(=O)c2cc(O)c(O)c(O)c2)c1)c1cc(O)c(O)c(OC(=O)c2cc(O)c(O)c(O)c2)c1
- inhibition [5]: 76.3%

SMILES: CC(=O)c1c(O)c(C)c(O)c2c1OC1=CC(=O)/C(=C(/C)N[C@@H](Cc3ccc(O)cc3)C(=O)O)C(=O)[C@@]12C
- Activity [17]: Active
- Activity [18]: Active
- Activity [19]: Active
- Activity [20]: Active
- Activity [21]: Active
- Activity [22]: Active
- IC50 [16]: 36 µg/mL (≈ 70.9 µM)
- IC50 [15]: 13 µg/mL (≈ 25.6 µM)
- IC05 [15]: 1.3 µg/mL

SMILES: CC(=O)c1c(O)c(C)c(O)c2c1OC1=CC(=O)/C(=C(/C)N)C(=O)[C@@]12C
- inhibition [4]: 35.3%
- inhibition [5]: 41.9%
- inhibition [6]: 20.7%
- inhibition [1]: 33.1%
- inhibition [7]: 13.3%
- inhibition [2]: 15.3%

SMILES: CC(=O)c1c(O)c(C)c(O)c2c1OC1=CC(=O)/C(=C(/C)N[C@@H](Cc3c[nH]cn3)C(=O)O)C(=O)[C@@]12C
- IC50 [15]: 36 µg/mL (≈ 74.8 µM)
- IC05 [15]: 1.7 µg/mL
